# Measured values published in ChEMBL document CHEMBL4732265, “Identification of Piperidine-3-carboxamide Derivatives Inducing Senescence-like Phenotype with Antimelanoma Activities” (ACS Med Chem Lett, 2021).
# System: A-375
# Assay: Induction of senescence in human A-375 cells treated for 3 days by Hoechst staining based imaging analysis
# Type: functional, cell-based
# Conditions: A-375, 72 h
# Method in brief: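 A375 melanoma cells were treated for 3 days with a 3-fold dilution series in 0.5% DMSO and stained with Hoechst 33342, LysoTracker Red DND-99 and CellMask. Image analysis scored cell and nucleus size, granule size and spacing, and cytoplasmic texture to give the percentage of senescent cells per well. EC50 is the concentration inducing senescence in half the population, taken from dose–response curves. Run in duplicate; Z′ about 0.8.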
row,EC50,Compound
1,2200 nM,O=C(Nc1ccc(-c2ccco2)cc1)C1CCCN(Cc2ccc(F)c(F)c2)C1 (stereo not drawn)
2,19000 nM,O=C(Nc1ccc(-c2cscn2)cc1)C1CCN(Cc2ccc(F)c(F)c2)CC1
3,10000 nM,O=C(Nc1ccc(-c2cscn2)cc1)C1CCCN(Cc2cccc(F)c2F)C1 (stereo not drawn)
4,> 20000 nM,O=C(Nc1ccc2scnc2c1)C1CCCN(Cc2ccc(F)c(F)c2)C1 (stereo not drawn)
5,19900 nM,O=C(Nc1ccc(-c2ccc[nH]2)cc1)[C@@H]1CCCN(Cc2ccc(F)c(F)c2)C1
6,5000 nM,O=C(Nc1ccc(-c2cscn2)cc1)C1CCCN(Cc2ccc(F)cc2)C1 (stereo not drawn)
7,530 nM,O=C(Nc1ccc(-c2cccs2)cc1)C1CCCN(Cc2ccc(F)c(F)c2)C1 (stereo not drawn)
8,270 nM,O=C(Nc1ccc(-c2cscn2)cc1)[C@H]1CCCN(Cc2ccc(F)c(F)c2)C1
9,140 nM,O=C(Nc1ccc(-c2ccc[nH]2)cc1)[C@H]1CCCN(Cc2ccc(F)c(F)c2)C1
10,> 20000 nM,O=C(Nc1ccc(-c2cscn2)cc1)C1CCCN(Cc2cccnc2)C1 (stereo not drawn)
11,3000 nM,Cc1cc(NC(=O)[C@H]2CCCN(Cc3ccc(F)c(F)c3)C2)ccc1-c1ccc[nH]1
12,2610 nM,O=C(Nc1ccc(-c2cc[nH]c2)cc1)C1CCCN(Cc2ccc(F)c(F)c2)C1 (stereo not drawn)
13,8000 nM,O=C(Nc1ccc(-c2ncc[nH]2)cc1)C1CCCN(Cc2ccc(F)c(F)c2)C1 (stereo not drawn)
14,16000 nM,O=C(Nc1ccc(-c2c[nH]cn2)cc1)C1CCCN(Cc2ccc(F)c(F)c2)C1 (stereo not drawn)
15,160 nM,O=C(Nc1ccc(-c2ccc[nH]2)cc1)[C@H]1CCCN(Cc2ccc3c(c2)OCO3)C1
16,800 nM,O=C(Nc1ccc(-c2nccs2)cc1)C1CCCN(Cc2ccc(F)c(F)c2)C1 (stereo not drawn)
17,3000 nM,O=C(Nc1ccc(-c2cscn2)cc1)C1CCCN(Cc2ccc(Cl)c(Cl)c2)C1 (stereo not drawn)
18,1180 nM,O=C(Nc1ccc(-c2ccncc2)cc1)C1CCCN(Cc2ccc(F)c(F)c2)C1 (stereo not drawn)
19,4000 nM,O=C(Nc1ccc(-c2ccc[nH]2)nc1)[C@H]1CCCN(Cc2ccc(F)c(F)c2)C1
20,7000 nM,O=C(Nc1ccc(-c2cscn2)cc1)C1CCCN(Cc2ccccc2F)C1 (stereo not drawn)
21,> 20000 nM,O=C(Nc1ccc(-c2cscn2)cc1)C1CCCN(Cc2ccccc2)C1 (stereo not drawn)
22,4000 nM,COc1cc(-c2cscn2)ccc1NC(=O)C1CCCN(Cc2ccc(F)c(F)c2)C1 (stereo not drawn)
23,580 nM,O=C(Nc1ccc(-c2ccn[nH]2)cc1)C1CCCN(Cc2ccc(F)c(F)c2)C1 (stereo not drawn)
24,> 20000 nM,O=C(Nc1ccc(-c2cscn2)cc1)C1CCCN(Cc2ccc3cn[nH]c3c2)C1 (stereo not drawn)

# System: A-375
# Assay: Antiproliferative activity in human A-375 cells assessed as reduction of cell number
# Type: functional, cell-based
# Conditions: not given
# Method in brief: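 A375 human melanoma cells exposed to compound for 3 days in 3-fold serial dilution in 0.5% DMSO. Cells were stained with Hoechst 33342, LysoTracker Red DND-99 and CellMask, then imaged and segmented by a customized algorithm. Cell number per well was counted, and IC50 is the concentration reducing cell number by 50%, taken from dose–response curves. Run in duplicate.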
row,IC50,Compound
1,1040 nM,O=C(Nc1ccc(-c2ccco2)cc1)C1CCCN(Cc2ccc(F)c(F)c2)C1 (stereo not drawn)
2,> 20000 nM,O=C(Nc1ccc(-c2cscn2)cc1)C1CCN(Cc2ccc(F)c(F)c2)CC1
3,1480 nM,O=C(Nc1ccc(-c2cscn2)cc1)C1CCCN(Cc2cccc(F)c2F)C1 (stereo not drawn)
4,> 20000 nM,O=C(Nc1ccc2scnc2c1)C1CCCN(Cc2ccc(F)c(F)c2)C1 (stereo not drawn)
5,18000 nM,O=C(Nc1ccc(-c2ccc[nH]2)cc1)[C@@H]1CCCN(Cc2ccc(F)c(F)c2)C1
6,2250 nM,O=C(Nc1ccc(-c2cscn2)cc1)C1CCCN(Cc2ccc(F)cc2)C1 (stereo not drawn)
7,390 nM,O=C(Nc1ccc(-c2cccs2)cc1)C1CCCN(Cc2ccc(F)c(F)c2)C1 (stereo not drawn)
8,190 nM,O=C(Nc1ccc(-c2cscn2)cc1)[C@H]1CCCN(Cc2ccc(F)c(F)c2)C1
9,190 nM,O=C(Nc1ccc(-c2ccc[nH]2)cc1)[C@H]1CCCN(Cc2ccc(F)c(F)c2)C1
10,> 20000 nM,O=C(Nc1ccc(-c2cscn2)cc1)C1CCCN(Cc2cccnc2)C1 (stereo not drawn)
11,730 nM,Cc1cc(NC(=O)[C@H]2CCCN(Cc3ccc(F)c(F)c3)C2)ccc1-c1ccc[nH]1
12,1420 nM,O=C(Nc1ccc(-c2cc[nH]c2)cc1)C1CCCN(Cc2ccc(F)c(F)c2)C1 (stereo not drawn)
13,19000 nM,O=C(Nc1ccc(-c2ncc[nH]2)cc1)C1CCCN(Cc2ccc(F)c(F)c2)C1 (stereo not drawn)
14,> 20000 nM,O=C(Nc1ccc(-c2c[nH]cn2)cc1)C1CCCN(Cc2ccc(F)c(F)c2)C1 (stereo not drawn)
15,220 nM,O=C(Nc1ccc(-c2ccc[nH]2)cc1)[C@H]1CCCN(Cc2ccc3c(c2)OCO3)C1
16,240 nM,O=C(Nc1ccc(-c2nccs2)cc1)C1CCCN(Cc2ccc(F)c(F)c2)C1 (stereo not drawn)
17,1730 nM,O=C(Nc1ccc(-c2cscn2)cc1)C1CCCN(Cc2ccc(Cl)c(Cl)c2)C1 (stereo not drawn)
18,600 nM,O=C(Nc1ccc(-c2ccncc2)cc1)C1CCCN(Cc2ccc(F)c(F)c2)C1 (stereo not drawn)
19,3010 nM,O=C(Nc1ccc(-c2ccc[nH]2)nc1)[C@H]1CCCN(Cc2ccc(F)c(F)c2)C1
20,4000 nM,O=C(Nc1ccc(-c2cscn2)cc1)C1CCCN(Cc2ccccc2F)C1 (stereo not drawn)
21,> 20000 nM,O=C(Nc1ccc(-c2cscn2)cc1)C1CCCN(Cc2ccccc2)C1 (stereo not drawn)
22,580 nM,COc1cc(-c2cscn2)ccc1NC(=O)C1CCCN(Cc2ccc(F)c(F)c2)C1 (stereo not drawn)
23,520 nM,O=C(Nc1ccc(-c2ccn[nH]2)cc1)C1CCCN(Cc2ccc(F)c(F)c2)C1 (stereo not drawn)
24,> 20000 nM,O=C(Nc1ccc(-c2cscn2)cc1)C1CCCN(Cc2ccc3cn[nH]c3c2)C1 (stereo not drawn)
